# Pf Dd2 inh – inhibitors of Plasmodium falciparum Dd2 growth; activity change, % at 10 µM; 94,000 compounds, 2.3% hits; P. falciparum Dd2 growth, SYBR Green, 72 h; stronger effect = lower value; in the data active = activity change below about -80%
# IDH1 mut inh – IDH1 R132H (human) inhibition; O75874; IDH1 R132H reductase, diaphorase/resazurin fluorescence, 60 min; inhibition, % at 10 µM; 70,000 compounds, 0.18% hits; AID 624101; in the data active = inhibition above about 34%
# Target sequence (O75874 whole entry R132H): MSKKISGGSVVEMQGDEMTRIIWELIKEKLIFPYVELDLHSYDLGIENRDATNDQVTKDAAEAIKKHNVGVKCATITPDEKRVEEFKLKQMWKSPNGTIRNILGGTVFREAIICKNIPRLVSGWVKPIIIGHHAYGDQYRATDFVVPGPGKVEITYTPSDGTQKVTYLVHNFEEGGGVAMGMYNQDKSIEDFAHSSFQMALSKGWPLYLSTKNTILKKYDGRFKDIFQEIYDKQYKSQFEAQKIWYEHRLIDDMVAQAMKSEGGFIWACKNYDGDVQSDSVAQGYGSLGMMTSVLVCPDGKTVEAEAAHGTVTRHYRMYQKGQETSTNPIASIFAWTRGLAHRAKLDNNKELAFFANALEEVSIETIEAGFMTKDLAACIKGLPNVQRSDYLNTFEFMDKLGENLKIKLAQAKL
# Tcruzi prolif – T. cruzi proliferation inhibition. 77,000 compounds, 5.9% hits. AID 624255. inhibition, % at 8.34 µM. T. cruzi beta-gal in NIH3T3, GalScreen luminescence, 90 h;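 active = mean inhibition above about 93%, with at least 55% of replicates each passing it, limit read from the data, passing the limit was not always enough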
# GASC1 inh – blocks human GASC-1 (KDM4C) demethylase activity. Q9H3R0. GST-KDM4C 2-372, H3K9me3 peptide, LANCE TR-FRET. inhibition, % at 12.5 µM. 96,000 compounds, 0.15% hits. AID 720574;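 active = mean replicate inhibition above about 25%, with at least 55% of replicates also reaching it, limit read from the data, passing the limit was not always enough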
#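 Material: GST-tagged GASC-1 (JMJD2C) catalytic fragment, aa 2-372 / Quantity: enzyme final amount 10 nM / Medium: HEPES buffer, pH 7.5, plus ascorbate / Doses: one test concentration per compound / Incubation: 30 min reaction, 60 min detection, RT / Measured by: LANCE TR-FRET / Read-out: inhibition from TR-FRET ratio decrease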
# Hits are given with their value; i = inactive; nt = no result given; ! = not confirmed by another sample. The list is not random: actives were taken first. Their share in the collection is about 5.8%.
SMILES,Pf Dd2 inh,IDH1 mut inh,Tcruzi prolif,GASC1 inh
COc1ccc2c3c(n(C)c2c1)[C@H](CO)N(Cc1ccncc1)CC31CCN(C(=O)Cc2ccncc2)CC1,-87,nt,nt,i
COc1ccccc1NC(=O)Cn1nc([N+](=O)[O-])c(Br)c1C,nt,i,nt,nt
C[C@@H]1CN([C@@H](C)CO)C(=O)c2c(c3ccccc3n2C)-c2ccccc2CO[C@@H]1CN(C)Cc1ccc(Cl)c(Cl)c1,-86.8,nt,nt,i
NC(=O)c1c(NC(=O)COc2cccc(C(F)(F)F)c2)sc2c1CCC2,nt,i,nt,nt
C[C@@H]1CCCCO[C@@H](CN(C)S(=O)(=O)c2ccc(Cl)cc2)[C@H](C)CN([C@H](C)CO)C(=O)c2cc(NS(=O)(=O)c3ccc(F)cc3)ccc2O1,i,i,i,i
Cc1ccc(S(=O)(=O)N(C)C[C@H]2OCCCC[C@H](C)Oc3ccc(NS(=O)(=O)c4ccccc4)cc3C(=O)N([C@H](C)CO)C[C@@H]2C)cc1,i,i,i,i
C[C@@H]1CN([C@H](C)CO)C(=O)c2cc(NC(=O)Nc3ccccc3)ccc2O[C@@H](C)CCCCO[C@@H]1CN(C)C(=O)C1CCCCC1,-86.4,i,i,nt
COc1ccccc1C#Cc1ccc([C@H]2[C@@H](CO)N3CCCCN(S(C)(=O)=O)C[C@H]23)cc1,i,nt,i,i
CC(=O)c1c(C)nn(CC(O)COc2ccc(C(=O)c3ccc(Cl)cc3)cc2)c1C (stereo unspecified),nt,i,nt,nt
CCCC#Cc1ccc([C@@H]2[C@H]3CN(S(=O)(=O)CC)CCCCN3[C@H]2CO)cc1,i,nt,i,i
COC(=O)COc1ccc(NC(=O)c2ccc(NC(C)=O)cc2)cc1,nt,i,nt,nt
C[C@H](CO)N1C[C@H](C)[C@H](CN(C)C(=O)Nc2cc(F)ccc2F)Oc2cc(/C=C/c3ccccc3)ccc2S1(=O)=O,-87.9,i,nt,i
COc1ccc(NC(=O)Nc2ccc3c(c2)CC(=O)N([C@H](C)CO)C[C@@H](C)[C@@H](CN(C)Cc2ccc(C(=O)Nc4ccccc4N)cc2)O3)cc1,i,i,nt,i
CCCC#Cc1cnc2c(c1)C(=O)N([C@H](C)CO)C[C@H](C)[C@@H](CN(C)Cc1cccnc1)O2,i,100,i,64
C[C@H](CO)N1C[C@H](C)[C@@H](CN(C)Cc2ccc(C(=O)Nc3ccccc3N)cc2)Oc2ccc(NC(=O)C3CCCCC3)cc2CC1=O,-85,i,i,i
C[C@@H]1CN([C@H](C)CO)C(=O)c2cc(NC(=O)c3ccccc3)ccc2O[C@@H](C)CCCCO[C@H]1CN(C)C(=O)Nc1ccc(F)cc1,i,nt,i,i
CS(=O)(=O)N1[C@H](C#N)[C@H](c2ccccc2-c2ccccc2)[C@H]1CO,-94,nt,nt,i
C[C@@H]1CN([C@H](C)CO)C(=O)c2cc(NC(=O)Nc3cccc4ccccc34)ccc2O[C@@H](C)CCCCO[C@H]1CN(C)Cc1ccc2c(c1)OCO2,-87,i,i,i
NC(=O)c1ccccc1NC(=O)COc1ccc2oc3c(c2c1)CCCC3,nt,i,nt,nt
C[C@H]1CCCCO[C@@H](CN(C)Cc2ccccc2)[C@@H](C)CN([C@@H](C)CO)C(=O)c2cc(NC(=O)Nc3ccc(F)cc3)ccc2O1,-86,i,i,i
OC[C@@H]1[C@H](c2ccc(-c3ccc(F)cc3)cc2)[C@@H](CNC2CCCC2)N1CCC(F)(F)F,-97,nt,nt,i
C[C@@H](O)C#Cc1ccc([C@H]2[C@@H](CO)N3CCCCN(C(=O)c4ccncc4)C[C@H]23)cc1,i,nt,i,i
Cc1ccc(S(=O)(=O)NCC(=O)Nc2ccc(I)cc2)cc1,nt,i,nt,nt
C[C@@H]1CN([C@H](C)CO)C(=O)c2c(c3ccccc3n2C)-c2ccccc2CO[C@H]1CN(C)C(=O)[C@H](C)c1ccccc1,-84,nt,nt,i
C[C@@H]1CCCCO[C@H](CN(C)S(=O)(=O)c2cccs2)[C@@H](C)CN([C@H](C)CO)C(=O)c2cc(NC(=O)Nc3ccc(F)cc3)ccc2O1,i,nt,i,i
SMILES,Pf Dd2 inh,IDH1 mut inh,Tcruzi prolif,GASC1 inh
CC(C)CC#Cc1ccc2c(c1)O[C@@H](CN(C)C(=O)Cc1cccnc1)[C@H](C)CN([C@H](C)CO)S2(=O)=O,i,38,nt,i
C[C@H](CO)N1C[C@H](C)[C@@H](CN(C)C(=O)c2cccnc2)Oc2cc(C#CC3CC3)ccc2S1(=O)=O,i,42,i,i
CC(C)CC#Cc1ccc2c(c1)O[C@H](CN(C)C(=O)Cc1cccnc1)[C@H](C)CN([C@H](C)CO)S2(=O)=O,i,52,nt,i
COc1ccc(S(=O)(=O)Nc2ccc3c(c2)C(=O)N([C@H](C)CO)C[C@H](C)[C@@H](CN(C)C(=O)NC(C)C)O3)cc1,i,i,i,i
COc1ccc2c3c(n(C)c2c1)[C@@H](CO)N(Cc1ccc(Cl)cc1)CC31CCN(CC2CC2)CC1,-91,nt,nt,i
O=C(COc1ccccc1)NC(=S)Nc1cc(-c2nc3ccccc3o2)ccc1Cl,nt,i,nt,nt
Cc1ccc(OCC(=O)Nc2ccc3oc(-c4cccc(F)c4)nc3c2)c(C)c1,nt,i,nt,nt
COc1cccc(-c2ccc3c(c2)[C@@H]2[C@@H](CCN2C(=O)C2CCCCC2)[C@H](CO)N3)c1,-89,nt,nt,i
COc1ccc2c3c(n(C)c2c1)[C@H](CO)N(Cc1cccc(F)c1)CC31CCN(C(=O)Cc2ccccc2)CC1,-83,nt,nt,i
COc1ccc(-c2ccc([C@H]3[C@H](C#N)N(C(=O)NC(C)C)[C@H]3CO)cc2)cc1,i,nt,i,i
C[C@@H]1CN([C@@H](C)CO)S(=O)(=O)c2ccc(-c3ccc(F)cc3)cc2O[C@@H]1CN(C)Cc1cccc(F)c1,i,i,i,i
CCOC(=O)c1sc(NC(=S)Nc2cnccn2)c(C(=O)OCC)c1C,nt,i,nt,nt
C[C@@H]1CN([C@@H](C)CO)C(=O)Cc2cc(NC(=O)Nc3ccc(F)cc3)ccc2O[C@H]1CN(C)Cc1ccccc1,-85,i,i,i
COc1ccccc1N1CCN(CCC(=O)Nc2ccc(Br)c(C)c2)CC1,nt,i,nt,nt
C[C@@H]1CN([C@@H](C)CO)C(=O)c2c(c3ccccc3n2C)-c2ccccc2CO[C@H]1CN(C)C(=O)Nc1cccc(Cl)c1Cl,-94.1,nt,nt,i
C[C@@H]1CN([C@H](C)CO)C(=O)c2cc(NC(=O)Nc3ccccc3)ccc2O[C@@H]1CN(C)Cc1ccc(C(F)(F)F)cc1,i,i,i,i
C[C@H]1CN([C@@H](C)CO)C(=O)c2cccc(NS(=O)(=O)c3ccc(F)cc3)c2O[C@H]1CN(C)Cc1ccc(C(=O)Nc2ccccc2N)cc1,-88,nt,nt,i
N#Cc1ccc(-c2ccc(C3[C@@H]4CN(C(=O)C5CCCCC5)C[C@H]3N4)cc2)cc1 (stereo partly specified),-88!,nt,nt,i
COC(=O)C[C@@H]1CC[C@@H]2[C@@H](COc3ccc(NS(=O)(=O)c4cccc(F)c4)cc3C(=O)N2C)O1,i,nt,i,i
